The subject of test [1] is Staphylococcus aureus. The test can be described thus: Antimicrobial activity against methicillin-resistant Staphylococcus aureus 344/2-32 assessed as zone of inhibition at 2450 uM incubated overnight at 37 degC. Type of test: functional, organism-based.
The test system of test [2] is Escherichia coli. The test can be described thus: Antimicrobial activity against Escherichia coli ATCC 25922 assessed as zone of inhibition at 2450 uM incubated overnight at 37 degC. The format is functional, organism-based. Summed up:
(§1)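 Pure isolates screened against a panel of five bacteria and one fungus, each at a single concentration within 1639–5230 μM. A commercial antibiotic and antifungal agent were tested in parallel as references. Growth inhibition was recorded as the zone of inhibition.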

In test [3] the test system is Candida albicans. The test can be described thus: Antimicrobial activity against Candida albicans ATCC 10231 assessed as zone of inhibition at 2450 uM incubated overnight at 37 degC. The format is functional, organism-based. In short, it runs like this: as §1
In test [4] the test system is Pseudomonas aeruginosa. The test can be described thus: Antimicrobial activity against Pseudomonas aeruginosa ATCC 27853 assessed as zone of inhibition at 2450 uM incubated overnight at 37 degC. Type of test: functional, organism-based. In short, it runs like this:
as §1

Test [5] relates to Streptococcus pyogenes. The test can be described thus: Antimicrobial activity against Streptococcus pyogenes 345/1 assessed as zone of inhibition at 2450 uM incubated overnight at 37 degC. The format is functional, organism-based. In short, it runs like this: as §1
In test [6] the test system is Staphylococcus aureus. Description: Antimicrobial activity against Staphylococcus aureus ATCC 25923 assessed as zone of inhibition at 2450 uM incubated overnight at 37 degC. The format is functional, organism-based. In short, it runs like this:
as §1

The test system of test [7] is Streptococcus pyogenes. Description: Antimicrobial activity against Streptococcus pyogenes 345/1 assessed as zone of inhibition at 3875 uM incubated overnight at 37 degC. Type of test: functional, organism-based.
The test system of test [8] is Pseudomonas aeruginosa. Description: Antimicrobial activity against Pseudomonas aeruginosa ATCC 27853 assessed as zone of inhibition at 3875 uM incubated overnight at 37 degC. The format is functional. The conditions noted are these: read-out: IZ. In short, it runs like this:
as §1

In test [9] the test system is Candida albicans. Description: Antimicrobial activity against Candida albicans ATCC 10231 assessed as zone of inhibition at 3875 uM incubated overnight at 37 degC. Type of test: functional, organism-based. Summed up:
as §1

Test [10] has as its system Staphylococcus aureus. The test can be described thus: Antimicrobial activity against Staphylococcus aureus ATCC 25923 assessed as zone of inhibition at 3875 uM incubated overnight at 37 degC. Type of test: functional. The note with it: read-out: IZ. Summed up: as §1
Test [11] deals with Staphylococcus aureus. Description: Antimicrobial activity against methicillin-resistant Staphylococcus aureus 344/2-32 assessed as zone of inhibition at 3875 uM incubated overnight at 37 degC. Type of test: functional, organism-based.
Test [12] concerns Escherichia coli. The test can be described thus: Antimicrobial activity against Escherichia coli ATCC 25922 assessed as zone of inhibition at 3875 uM incubated overnight at 37 degC. Type of test: functional, organism-based. In short, it runs like this: as §1
Test [13] has as its system Candida albicans. The test can be described thus: Antimicrobial activity against Candida albicans ATCC 10231 assessed as zone of inhibition at 3649 uM incubated overnight at 37 degC. Type of test: functional, organism-based. Summed up: as §1
Test [14] has as its system Streptococcus pyogenes. The test can be described thus: Antimicrobial activity against Streptococcus pyogenes 345/1 assessed as zone of inhibition at 3649 uM incubated overnight at 37 degC. Type of test: functional, organism-based.
Test [15] relates to Staphylococcus aureus. Description: Antimicrobial activity against methicillin-resistant Staphylococcus aureus 344/2-32 assessed as zone of inhibition at 3649 uM incubated overnight at 37 degC. The format is functional, organism-based.
In test [16] the test system is Escherichia coli. Description: Antimicrobial activity against Escherichia coli ATCC 25922 assessed as zone of inhibition at 3649 uM incubated overnight at 37 degC. Type of test: functional, organism-based. In short, it runs like this: as §1
Test [17] has as its system Staphylococcus aureus. Description: Antimicrobial activity against Staphylococcus aureus ATCC 25923 assessed as zone of inhibition at 3649 uM incubated overnight at 37 degC. The format is functional, organism-based. In short, it runs like this:
as §1

Test [18] concerns Pseudomonas aeruginosa. The test can be described thus: Antimicrobial activity against Pseudomonas aeruginosa ATCC 27853 assessed as zone of inhibition at 3649 uM incubated overnight at 37 degC. The format is functional. The note with it: read-out: IZ. In short, it runs like this:
as §1

Test [19] has as its system Candida albicans. The test can be described thus: Antimicrobial activity against Candida albicans ATCC 10231 assessed as zone of inhibition at 5230 uM incubated overnight at 37 degC. The format is functional, organism-based.
Test [20] relates to Escherichia coli. The test can be described thus: Antimicrobial activity against Escherichia coli ATCC 25922 assessed as zone of inhibition at 2211 uM incubated overnight at 37 degC. Type of test: functional, organism-based. Summed up: as §1
In test [21] the test system is Streptococcus pyogenes. The test can be described thus: Antimicrobial activity against Streptococcus pyogenes 345/1 assessed as zone of inhibition at 2211 uM incubated overnight at 37 degC. Type of test: functional. The conditions noted are these: read-out: IZ. Summed up:
as §1

Test [22] deals with Staphylococcus aureus. Description: Antimicrobial activity against methicillin-resistant Staphylococcus aureus 344/2-32 assessed as zone of inhibition at 2211 uM incubated overnight at 37 degC. Type of test: functional, organism-based.
The subject of test [23] is Staphylococcus aureus. The test can be described thus: Antimicrobial activity against Staphylococcus aureus ATCC 25923 assessed as zone of inhibition at 2211 uM incubated overnight at 37 degC. The note with it: read-out: IZ. Type of test: functional. Summed up:
as §1

For test [24], the system named is Pseudomonas aeruginosa. The test can be described thus: Antimicrobial activity against Pseudomonas aeruginosa ATCC 27853 assessed as zone of inhibition at 2211 uM incubated overnight at 37 degC. Type of test: functional, organism-based. Summed up: as §1
Test [25] relates to Candida albicans. The test can be described thus: Antimicrobial activity against Candida albicans ATCC 10231 assessed as zone of inhibition at 2211 uM incubated overnight at 37 degC. Type of test: functional, organism-based. In short, it runs like this:
as §1

Test [26] relates to Escherichia coli. The test can be described thus: Antimicrobial activity against Escherichia coli ATCC 25922 assessed as zone of inhibition at 3030 uM incubated overnight at 37 degC. Type of test: functional, organism-based. In short, it runs like this: as §1
Test [27] concerns Pseudomonas aeruginosa. Description: Antimicrobial activity against Pseudomonas aeruginosa ATCC 27853 assessed as zone of inhibition at 3030 uM incubated overnight at 37 degC. The format is functional. The note with it: read-out: IZ. In short, it runs like this:
as §1

For test [28], the system named is Staphylococcus aureus. The test can be described thus: Antimicrobial activity against methicillin-resistant Staphylococcus aureus 344/2-32 assessed as zone of inhibition at 3030 uM incubated overnight at 37 degC. The format is functional, organism-based.
The subject of test [29] is Candida albicans. The test can be described thus: Antimicrobial activity against Candida albicans ATCC 10231 assessed as zone of inhibition at 3030 uM incubated overnight at 37 degC. Type of test: functional, organism-based. In short, it runs like this:
as §1

Test [30] concerns Staphylococcus aureus. Description: Antimicrobial activity against Staphylococcus aureus ATCC 25923 assessed as zone of inhibition at 3030 uM incubated overnight at 37 degC. Type of test: functional, organism-based. Summed up:
as §1

Test [31] relates to Streptococcus pyogenes. Description: Antimicrobial activity against Streptococcus pyogenes 345/1 assessed as zone of inhibition at 3030 uM incubated overnight at 37 degC. The format is functional, organism-based. In short, it runs like this:
as §1

The source made the active and inactive calls. The calls are words filed in the database; no cut-off is given here.

For the compound `COC(OC)c1cc(O)c2c(-c3cc(O)cc(O)c3)c(-c3ccc(O)cc3)oc2c1`, the “inhibition zone (IZ)” value in the test on Staphylococcus aureus [1], with Escherichia coli [2], in the test with Candida albicans [3], with Pseudomonas aeruginosa [4], with Streptococcus pyogenes [5] and with Staphylococcus aureus [6] was “inactive” in each case.
For `O=C1C(=O)c2c(-c3ccccc3)ccc3cccc1c23`, the “inhibition zone (IZ)” value with Streptococcus pyogenes [7], in the test on Candida albicans [9], with Staphylococcus aureus [11] and with Escherichia coli [12] was “inactive” in each case. Also, the zone of inhibition at 3875 µM in the test on Pseudomonas aeruginosa [8] was found to be 1 mm; with Staphylococcus aureus [10], 2 mm.
On to `O=C1OC(=O)c2c(-c3ccccc3)ccc3cccc1c23`, for which the “inhibition zone (IZ)” value in the test with Candida albicans [13], with Streptococcus pyogenes [14], with Staphylococcus aureus [15], in the test on Escherichia coli [16] and with Staphylococcus aureus [17] was “inactive” each time. Also, in the test on Pseudomonas aeruginosa [18], the zone of inhibition at 3649 µM was 2 mm.
For `COC(=O)Nc1nc2ccccc2[nH]1`, the “inhibition zone (IZ)” value in the test on Candida albicans [19] was “inactive”.
Take `Oc1ccc(/C=C/c2cc(O)c3c(-c4cc(O)cc(O)c4)c(-c4ccc(O)cc4)oc3c2)cc1`: the “inhibition zone (IZ)” value in the test with Escherichia coli [20], in the test on Staphylococcus aureus [22], with Pseudomonas aeruginosa [24] and in the test on Candida albicans [25] was “inactive” throughout. Besides, the zone of inhibition at 2211 µM worked out at 1 mm in the test with Streptococcus pyogenes [21] and 2 mm with Staphylococcus aureus [23].
For `O=C(/C=C/c1ccc(O)cc1)c1c(O)cc(O)cc1O[C@@H]1O[C@H](CO)[C@@H](O)[C@H](O)[C@H]1O`, the “inhibition zone (IZ)” value in the test on Escherichia coli [26], in the test on Staphylococcus aureus [28], with Candida albicans [29], in the test with Staphylococcus aureus [30] and with Streptococcus pyogenes [31] was “inactive” each time. In the test on Pseudomonas aeruginosa [27], the zone of inhibition at 3030 µM stood at 2 mm.

The record behind these values is ChEMBL document CHEMBL3593182, “Phytochemical Investigation of the Constituents Derived from the Australian Plant Macropidia fuliginosa” (2015).
